# B1: GFP-YAP65: GFP fused in-frame with YAP65 (protein)
# chain: MDPGQQPPPQPAPQGQGQPPSQPPQGQGPPSGPGQPAPAATQAAPQAPPAGHQIVHVRGDSETDLEALFNAVMNPKTANVPQTVPMRLRKLPDSFFKPPEPKSHSRQASTDAGTAGALTPQHVRAHSSPASLQLGAVSPGTLTPTGVVSGPAATPTAQHLRQSSFEIPDDVPLPAGWEMAKTSSGQRYFLNHIDQTTTWQDPRKAMLSQMNVTAPTSPPVQQNMMNSASAMNQRISQSAPVKQPPPLAPQSPQGGVMGGSNSNQQQQMRLQQLQMEKERLRLKQQELLRQVRPQELALRSQLPTLEQDGGTQNPVSSPGMSQELRTMTTNSSDPFLNSGTYHSRDESTDSGLSMSSYSVPRTPDDFLNSVDEMDTGDTINQSTLPSQQNRFPDYLEAIPGTNVDLGTLEGDGMNIEGEELMPSLQEALSSDILNDMESVLAATKLDKESFLTWL
# modifications: left off: GFP, end not stated, kept
# B2: EBP50: ERM-binding phosphoprotein 50 kD; two PDZ domains (protein)
# chain: MSADAAAGAPLPRLCCLEKGPNGYGFHLHGEKGKLGQYIRLVEPGSPAEKAGLLAGDRLVEVNGENVEKETHQQVVSRIRAALNAVRLLVVDPETDEQLQKLGVQVREELLRAQEAPGQAEPPAAAEVQGAGNENEPREADKSHPEQRELRPRLCTMKKGPSGYGFNLHSDKSKPGQFIRSVDPDSPAEASGLRAQDRIVEVNGVCMEGKQHGDVVSAIRAGGDETKLLVVDRETDEFFKKCRVIPSQEHLNGPLPVPFTNGEIQKENSREALAEAALESPRPALVRSASSDTSEELNSQDSPPKQDSTAPSSTSSSDPILDFNISLAMAKERAHQKRSSKRAPQMDWSKKNELFSNL
# modifications: left off: GST, end not stated, kept
# Key:
# Assay type in all cases: cell-based, human
# EBP50 = assay: coimmunoprecipitation with EBP50 antisera from 16HBE14o− lysates; details: 16HBE14o− lysates (wild type or stably expressing GFP chimera), immunoblot
# Procedure, shortened: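 16HBE14o− cells were wild type or stable lines expressing GFP-YAP65 or GFP-YAP65 lacking the last four residues (G418 400 µg/ml; ≥2 clones). Cells were lysed in RIPA. Rabbit anti-EBP50, preimmune serum or normal rabbit IgG (2 µg) was prebound to protein A beads. Lysate (~300 µg or ~200 µg) was incubated for 4–12 h at 4°C. Beads washed three times in RIPA; 10% SDS-PAGE; immunoblot with anti-YAP65 or anti-ezrin (1:1,000); 10–20% input.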
# c-Yes = details: 16HBE14o− on transwell filters, mouse anti–c-Yes (1:100), XZ confocal
# Procedure, shortened: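 16HBE14o− clones stably expressing GFP-YAP65 chimeras were selected with G418 and screened by fluorescence and anti-GFP blot. Cells were grown to confluence on transwell filters and fixed in 4% paraformaldehyde. After blocking (milk/BSA/0.1% Triton X-100, 3 h), they were stained with mouse anti-c-Yes (1:100) and fluorescent secondary antiserum, then scanned in XZ by confocal microscopy. At least two independent clones per line were analysed.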
# [1] = tested on: apical membrane of airway epithelial cells; details: 16HBE14o− cells on transwell filters 7–10 d after confluence, confocal
# Procedure, shortened: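 Samples were 16HBE14o− filters (7–10 d post-confluence) or primary nasal cultures (air-liquid interface, 40–50 d). Fixation was 4% paraformaldehyde, 5–20 min, room temperature. Blocking used milk/BSA/Triton (16HBE14o−) or 10–20% goat serum (primary). Primary antisera ran 4–12 h: ezrin 1:300, ZO-1 1:200, EBP50 1:500 or 1:200, YAP65 1:300 or 1:200. Primary cultures also got 70 nM FITC-phalloidin. Texas red/FITC secondaries, XZ confocal imaging.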
Molecule,presence in EBP50 immunoprecipitates (EBP50),c-Yes distribution in cells stably overexpressing the chimera (c-Yes),localization of endogenous protein [1]
B1,present in EBP50 immunoprecipitates,c-Yes was accumulated at the apical membrane,–
B2,–,–,preferentially accumulated at the apical membrane

# Source: publication PMC2156157 (The Journal of Cell Biology, 1999)
